In ChEMBL document CHEMBL4130384, “Design, synthesis and biological evaluation of novel 2-methoxyestradiol analogs as dual selective estrogen receptor modulators (SERMs) and antiangiogenic agents” (Eur J Med Chem, 2017):
Calls of active or inactive are those of the source. The rule behind the calls is not given here.

Legend:
MCF7 [1] = test: Antiproliferative activity against human MCF7 cells after 48 hrs by MTT assay; type: functional, cell-based; conditions: MCF7, 48 h
In short: (§1)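 Cells grown in RPMI1640 with 10% FBS and penicillin/streptomycin at 37 °C, 5% CO2. Seeded at 1 × 10^5/mL, grown 24 h, then exposed to compound at 1 × 10^-4 to 1 × 10^-7 mol/L for 48 h. Controls received medium with 1% DMSO. MTT 4 h, formazan dissolved in DMSO, absorbance at 490 nm; IC50 derived.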

HepG2 = test: Antiproliferative activity against human HepG2 cells after 48 hrs by MTT assay; type: functional, cell-based; conditions: HepG2, 48 h; in short: as §1
HUVEC = test: Antiproliferative activity against HUVEC after 48 hrs by MTT assay; type: functional, cell-based; conditions: Homo sapiens; in short: as §1
Ishikawa [2] = test: Antiproliferative activity against human Ishikawa cells after 48 hrs by MTT assay; type: functional, cell-based; in short: as §1
PC-3 = test: Antiproliferative activity against human PC3 cells after 48 hrs by MTT assay; type: functional, cell-based; conditions: PC-3, 48 h; in short: as §1
Ishikawa [3] = test: Antiproliferative activity against human Ishikawa cells assessed as suppression of proliferation at 10 uM after 48 hrs by MTT assay relative to control; type: functional
MCF7 [4] = test: Effect on AIM2 mRNA expression in human MCF7 cells at 0.5 to 2 uM by RT-PCR method; type: functional, cell-based
In short: (§2)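 AIM2 mRNA, an ER-independent reference transcript, measured in treated MCF-7 cells by real-time PCR. Normalized to GAPDH and quantified by the ΔΔCT method. Mean ± SD, n = 3.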

MCF7 [5] = test: Cell cycle arrest in human MCF7 cells assessed as S phase accumulation at 1 uM after 6 hrs by propidium iodide staining based flow cytometry (reference value: 33.14%); type: functional
In short: (§3)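 MCF-7 cells plated at 3 × 10^5 per well and left overnight, then treated in serum-free medium with a DMSO reference control. Cells fixed in 70% ice-cold ethanol, washed in PBS, stained with propidium iodide at 4 °C. Flow cytometry gave percentages in G1, S and G2/M phases. Mean ± SEM of three independent experiments.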

[6] = biological target: T1, Estrogen receptor (Homo sapiens) (UniProt P03372); test: Inhibition of estrogen receptor in human MCF7 cells assessed as inhibition of estradiol-induced PgR mRNA expression by RT-PCR method relative to control; type: cell-based
T1 sequence (whole entry): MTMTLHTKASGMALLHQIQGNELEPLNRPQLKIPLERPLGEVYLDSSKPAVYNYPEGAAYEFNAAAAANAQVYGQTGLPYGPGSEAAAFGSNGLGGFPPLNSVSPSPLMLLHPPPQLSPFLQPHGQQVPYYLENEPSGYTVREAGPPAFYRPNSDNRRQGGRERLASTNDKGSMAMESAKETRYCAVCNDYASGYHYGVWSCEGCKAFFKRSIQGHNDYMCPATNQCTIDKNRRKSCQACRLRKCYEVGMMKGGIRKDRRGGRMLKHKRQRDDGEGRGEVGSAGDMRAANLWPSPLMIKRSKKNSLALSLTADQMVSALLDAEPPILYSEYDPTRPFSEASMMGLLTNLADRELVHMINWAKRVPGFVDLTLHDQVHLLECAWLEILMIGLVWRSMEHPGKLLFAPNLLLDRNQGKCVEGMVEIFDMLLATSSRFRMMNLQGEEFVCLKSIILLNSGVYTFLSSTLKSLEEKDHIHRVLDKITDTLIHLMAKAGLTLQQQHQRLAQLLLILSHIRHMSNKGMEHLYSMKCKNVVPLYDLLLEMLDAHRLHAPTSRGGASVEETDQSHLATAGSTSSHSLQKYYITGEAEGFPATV
In short: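 MCF-7 cells stimulated with 10 nM E2 and co-treated with compound. PgR mRNA measured by real-time PCR, normalized to GAPDH and quantified by the ΔΔCT method. The 10 nM E2 level was set as 100%. Mean ± SD, n = 3.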

MCF7 [7] = test: Cell cycle arrest in human MCF7 cells assessed as G0/G1 phase accumulation at 2 uM after 6 hrs by propidium iodide staining based flow cytometry (reference value: 42.62%); type: functional; in short: as §3
MCF7 [8] = test: Cell cycle arrest in human MCF7 cells assessed as G2/M phase accumulation at 1 uM after 6 hrs by propidium iodide staining based flow cytometry (reference value: 22.46%); type: functional; in short: as §3
Chorioallantoic membrane [9] = test: In vivo antiangiogenic activity in chicken fertilized egg chorioallantoic membrane at 40 uM after 72 hrs; type: functional, organism-based; conditions: Gallus gallus
In short: (§4)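 Fertilized eggs incubated 7 days at 37 °C, 5% CO2, with saturated humidity. A ~1 cm2 shell window exposed the CAM. Compounds in DMSO were applied on sterile methyl cellulose filter papers placed on the CAM, with PBS as blank. Window taped shut, eggs incubated 72 h at 37 °C, 60% relative humidity.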

MCF7 [10] = test: Cell cycle arrest in human MCF7 cells assessed as G2/M phase accumulation at 2 uM after 6 hrs by propidium iodide staining based flow cytometry (reference value: 22.46%); type: functional; in short: as §3
MCF7 [11] = test: Cell cycle arrest in human MCF7 cells assessed as S phase accumulation at 2 uM after 6 hrs by propidium iodide staining based flow cytometry (reference value: 33.14%); type: functional; in short: as §3
MCF7 [12] = test: Cell cycle arrest in human MCF7 cells assessed as G2/M phase accumulation after 6 hrs by propidium iodide staining based flow cytometry; type: functional; in short: as §3
MCF7 [13] = test: Cell cycle arrest in human MCF7 cells assessed as G0/G1 phase accumulation at 1 uM after 6 hrs by propidium iodide staining based flow cytometry (reference value: 42.62%); type: functional; in short: as §3
Chorioallantoic membrane [14] = test: In vivo antiangiogenic activity in chicken fertilized egg chorioallantoic membrane after 72 hrs; type: functional, organism-based; conditions: Gallus gallus; in short: as §4
MCF7 [15] = test: Effect on AIM2 mRNA expression in human MCF7 cells at 2 uM by RT-PCR method; type: functional, cell-based; in short: as §2

COc1cc2c(cc1O)CC[C@@H]1[C@@H]2CC[C@]2(C)[C@@H](O)CC[C@@H]12 [2-METHOXYESTRADIOL]
IC50 (MCF7 [1]): 6.01 µM
IC50 (HepG2): 11 µM
IC50 (HUVEC): 14.2 µM
IC50 (Ishikawa [2]): 8.96 µM
IC50 (PC-3): 12.3 µM
Activity (Ishikawa [3]): Active

CN1CCN(CC(=O)Nc2ccc(C(=O)O[C@@H]3C[C@]4(C)[C@@H](O)CC[C@H]4[C@@H]4CCc5cc(O)ccc5[C@H]43)cc2)CC1
IC50 (MCF7 [1]): 29.6 µM
IC50 (HepG2): 15.1 µM
IC50 (HUVEC): 37 µM
IC50 (Ishikawa [2]): 9.66 µM
IC50 (PC-3): 19.4 µM
Activity (Ishikawa [3]): Active

COCOc1ccc2c(c1)CC[C@@H]1[C@@H]2[C@H](OC(=O)c2ccc(NC(=O)CN3CCN(C)CC3)cc2)C[C@]2(C)[C@@H](OCOC)CC[C@@H]12
IC50 (MCF7 [1]): 4.06 µM
IC50 (HepG2): 2.73 µM
Activity (MCF7 [4]): inactive
IC50 (HUVEC): 5.23 µM
Activity (MCF7 [5]): 34.82%
inhibition [6]: Dose-dependent effect
Activity (MCF7 [7]): 14.63%
IC50 (Ishikawa [2]): 7.75 µM
Activity (MCF7 [8]): 41.9%
Activity (Chorioallantoic membrane [9]): Active
Activity (MCF7 [10]): 51.41%
Activity (MCF7 [11]): 34.57%
Activity (MCF7 [12]): Dose-dependent effect
Activity (MCF7 [13]): 21.47%
Activity (Chorioallantoic membrane [14]): Dose-dependent effect
IC50 (PC-3): 2.85 µM
Activity (Ishikawa [3]): Active

COc1ccc2c(c1)CC[C@@H]1[C@@H]2[C@H](OC(=O)c2ccc(NC(=O)CN(C)C)cc2)C[C@]2(C)[C@@H](OC)CC[C@@H]12
IC50 (MCF7 [1]): 34.3 µM
IC50 (HepG2): 3.42 µM
IC50 (HUVEC): 6.97 µM
IC50 (Ishikawa [2]): 15.6 µM
IC50 (PC-3): 6.49 µM
Activity (Ishikawa [3]): Active

COCOc1ccc2c(c1)CC[C@@H]1[C@@H]2[C@H](OC(=O)c2ccc(NC(=O)CN3CCCC3)cc2)C[C@]2(C)[C@@H](OCOC)CC[C@@H]12
IC50 (MCF7 [1]): 14.3 µM
IC50 (HepG2): 25.4 µM
IC50 (HUVEC): 9.28 µM
IC50 (Ishikawa [2]): 7.3 µM
IC50 (PC-3): 17.1 µM
Activity (Ishikawa [3]): Active

COc1ccc2c(c1)CC[C@@H]1[C@@H]2[C@H](OC(=O)c2ccc(NC(=O)CN3CCCC3)cc2)C[C@]2(C)[C@@H](OC)CC[C@@H]12
IC50 (MCF7 [1]): 13.7 µM
IC50 (HepG2): 8.64 µM
IC50 (HUVEC): 3.69 µM
IC50 (Ishikawa [2]): 4.79 µM
IC50 (PC-3): 10.6 µM
Activity (Ishikawa [3]): Active

CC/C(=C(\c1ccccc1)c1ccc(OCCN(C)C)cc1)c1ccccc1 [TAMOXIFEN]
Activity (MCF7 [15]): inactive
Activity (Ishikawa [3]): -60.1%

COc1cc2c(cc1OC)[C@@H]1[C@@H](CC2)[C@@H]2CC[C@H](OC)[C@@]2(C)C[C@H]1OC(=O)c1ccc(NC(=O)CN2CCN(C)CC2)cc1
IC50 (MCF7 [1]): 4.33 µM
IC50 (HepG2): 5.22 µM
Activity (MCF7 [4]): inactive
IC50 (HUVEC): 4.85 µM
Activity (MCF7 [5]): 31.14%
inhibition [6]: Dose-dependent effect
Activity (MCF7 [7]): 17.78%
IC50 (Ishikawa [2]): 5.55 µM
Activity (MCF7 [8]): 44.06%
Activity (Chorioallantoic membrane [9]): Active
Activity (MCF7 [10]): 49.19%
Activity (MCF7 [11]): 33.77%
Activity (MCF7 [12]): Dose-dependent effect
Activity (MCF7 [13]): 25.95%
Activity (Chorioallantoic membrane [14]): Dose-dependent effect
IC50 (PC-3): 4.29 µM
Activity (Ishikawa [3]): Active

C[C@]12C[C@@H](OC(=O)c3ccc(NC(=O)CN4CCCC4)cc3)[C@@H]3c4ccc(O)cc4CC[C@H]3[C@@H]1CC[C@@H]2O
IC50 (MCF7 [1]): 34.7 µM
IC50 (HepG2): 21.1 µM
IC50 (HUVEC): 36.1 µM
IC50 (Ishikawa [2]): 17.3 µM
IC50 (PC-3): 39.1 µM
Activity (Ishikawa [3]): Active

COc1ccc2c(c1)CC[C@@H]1[C@@H]2[C@H](OC(=O)c2ccc(NC(=O)CN3CCN(C)CC3)cc2)C[C@]2(C)[C@@H](OC)CC[C@@H]12
IC50 (MCF7 [1]): 12.9 µM
IC50 (HepG2): 8.12 µM
IC50 (HUVEC): 5.88 µM
IC50 (Ishikawa [2]): 7.52 µM
IC50 (PC-3): 18.1 µM
Activity (Ishikawa [3]): Active

CN(C)CC(=O)Nc1ccc(C(=O)O[C@@H]2C[C@]3(C)[C@@H](O)CC[C@H]3[C@@H]3CCc4cc(O)ccc4[C@H]32)cc1
IC50 (MCF7 [1]): 47.2 µM
IC50 (HepG2): 8.92 µM
IC50 (HUVEC): 32 µM
IC50 (Ishikawa [2]): 37.5 µM
IC50 (PC-3): 23.4 µM
Activity (Ishikawa [3]): Active

COc1cc2c(cc1OC)[C@@H]1[C@@H](CC2)[C@@H]2CC[C@H](OC)[C@@]2(C)C[C@H]1OC(=O)c1ccc(NC(=O)CN(C)C)cc1
IC50 (MCF7 [1]): 28.2 µM
IC50 (HepG2): 1.78 µM
IC50 (HUVEC): 5.88 µM
IC50 (Ishikawa [2]): 6.32 µM
IC50 (PC-3): 8.94 µM
Activity (Ishikawa [3]): Active

COc1cc2c(cc1OC)[C@@H]1[C@@H](CC2)[C@@H]2CC[C@H](OC)[C@@]2(C)C[C@H]1OC(=O)c1ccc(NC(=O)CN2CCCC2)cc1
IC50 (MCF7 [1]): 15 µM
IC50 (HepG2): 3.05 µM
IC50 (HUVEC): 2.63 µM
IC50 (Ishikawa [2]): 5.51 µM
IC50 (PC-3): 3.74 µM
Activity (Ishikawa [3]): Active

COCOc1ccc2c(c1)CC[C@@H]1[C@@H]2[C@H](OC(=O)c2ccc(NC(=O)CN(C)C)cc2)C[C@]2(C)[C@@H](OCOC)CC[C@@H]12
IC50 (MCF7 [1]): 28 µM
IC50 (HepG2): 23.5 µM
IC50 (HUVEC): 17.7 µM
IC50 (Ishikawa [2]): 28.5 µM
IC50 (PC-3): 17.6 µM
Activity (Ishikawa [3]): Active
